# From ChEMBL document CHEMBL1155898 (J Med Chem, 2008)
# Activity calls are given as the source filed them.
# Legend:
# [1] = Displacement of [3H]flumazenil from CBR in bovine cortical membrane; assay type: cell membranes, Bos taurus
# How it was run: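 Bovine or human cortical membranes washed free of endogenous GABA. […] Nonspecific binding with 10 µM diazepam. At least six concentrations over 3 log units, DMSO 2%. IC50 converted to Ki by Cheng-Prusoff (Kd 0.85 nM bovine, 0.91 nM human). Ki is the mean of three determinations.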
# [2] = Displacement of [3H]flumazenil from CBR in human cortical membrane; assay type: cell membranes
# How it was run: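 Bovine or human cortical membranes washed free of endogenous GABA. Nonspecific binding with 10 µM diazepam. At least six concentrations over 3 log units, DMSO 2%. Ki is the mean of three determinations.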
# [3] = organism: Bos taurus; experiment: Ratio of Ki for bovine CBR in absence of GABA to Ki for bovine CBR in presence of 50 uM GABA
# [4] = organism: Homo sapiens; experiment: Ratio of Ki for human CBR in absence of GABA to Ki for human CBR in presence of 50 uM GABA
# [5] = test system: Mus musculus; experiment: Toxic myorelaxant activity in CD1 albino mouse assessed as number of falls in 30 secs at 0.3 mg/kg, po after 30 mins by rotarod test; assay type: toxicity, organism-based; set-up: dose 0.3 mg/kg, route oral; conditions: in vivo
# How it was run: (§1)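 Male CD-1 mice, dosed po or ip in 1% CMC (10 mL/kg). Rota-rod at 16 rpm; falls counted over 30 s, 30 min after dosing. At least 15-20 mice per group; ANOVA with Fisher PLSD versus CMC/saline controls.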
# [6] = test system: Mus musculus; experiment: Toxic myorelaxant activity in CD1 albino mouse assessed as number of falls in 30 secs at 1 mg/kg, po after 30 mins by rotarod test; assay type: toxicity, organism-based; set-up: dose 1 mg/kg, route oral; conditions: in vivo; how it was run: as §1
# [7] = test system: Mus musculus; experiment: Toxic myorelaxant activity in CD1 albino mouse assessed as number of falls in 30 secs at 3 mg/kg, po after 30 mins by rotarod test; assay type: toxicity, organism-based; set-up: dose 3 mg/kg, route oral; conditions: in vivo; how it was run: as §1
# [8] = test system: Mus musculus; experiment: Toxic myorelaxant activity in CD1 albino mouse assessed as number of falls in 30 secs at 6.5 mg/kg, po after 30 mins by rotarod test; assay type: toxicity, organism-based; set-up: dose 6.5 mg/kg, route oral; conditions: in vivo; how it was run: as §1
# [9] = test system: Mus musculus; experiment: Toxic myorelaxant activity in CD1 albino mouse assessed as number of falls in 30 secs at 12.5 mg/kg, po after 30 mins by rotarod test; assay type: toxicity, organism-based; set-up: dose 12.5 mg/kg, route oral; conditions: in vivo; how it was run: as §1
# [10] = test system: Mus musculus; experiment: Anticonvulsant activity in CD1 albino mouse assessed as pentylenetetrazole-induced convulsion latency time at 3 mg/kg, po; assay type: functional
# How it was run: (§2)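 Mice dosed po or ip in 1% CMC (10 mL/kg). Pentylenetetrazole 90 mg/kg sc given 30 min later; clonic generalized convulsions observed over 30 min. ANOVA/Fisher PLSD versus vehicle controls.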
# [11] = test system: Mus musculus; experiment: Effect on learning and memory performance in CD1 albino mouse assessed as training session latency at 3 mg/kg, po by passive avoidance test; assay type: functional
# How it was run: (§3)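 Mice dosed po or ip in 1% CMC (10 mL/kg). Step-through passive avoidance in a two-compartment box (lit and dark, joined by guillotine door); latencies recorded in training and retention sessions. At least 15-20 mice per group; ANOVA/Fisher PLSD versus CMC controls.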
# [12] = test system: Mus musculus; experiment: Anticonvulsant activity in CD1 albino mouse assessed as pentylenetetrazole-induced convulsion latency time at 6.5 mg/kg, po; assay type: functional; how it was run: as §2
# [13] = test system: Mus musculus; experiment: Anticonvulsant activity in CD1 albino mouse assessed as pentylenetetrazole-induced death latency time at 6.5 mg/kg, po; assay type: functional; how it was run: as §2
# [14] = test system: Mus musculus; experiment: Anticonvulsant activity in CD1 albino mouse assessed as pentylenetetrazole-induced convulsion latency time at 12.5 mg/kg, po; assay type: functional; how it was run: as §2
# [15] = test system: Mus musculus; experiment: Anticonvulsant activity in CD1 albino mouse assessed as pentylenetetrazole-induced death latency time at 12.5 mg/kg, po; assay type: functional; how it was run: as §2
# [16] = test system: Mus musculus; experiment: Antianxiety activity in CD1 albino mouse assessed as number of crosses at 0.3 mg/kg, po by light-dark box method; assay type: functional
# How it was run: (§4)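 Male CD-1 mice given drug po or ip in 1% CMC at 10 mL/kg. Light/dark box: number of transfers between compartments and time spent in the lit side recorded. At least 15-20 mice per group; ANOVA/Fisher PLSD versus vehicle.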
# [17] = test system: Mus musculus; experiment: Antianxiety activity in CD1 albino mouse assessed as time spent in light at 0.3 mg/kg, po by light-dark box method; assay type: functional; how it was run: as §4
# [18] = test system: Mus musculus; experiment: Antianxiety activity in CD1 albino mouse assessed as number of crosses at 1 mg/kg, po by light-dark box method; assay type: functional; how it was run: as §4
# [19] = test system: Mus musculus; experiment: Antianxiety activity in CD1 albino mouse assessed as time spent in light at 1 mg/kg, po by light-dark box method; assay type: functional; how it was run: as §4
# [20] = test system: Mus musculus; experiment: Antianxiety activity in CD1 albino mouse assessed as number of crosses at 3 mg/kg, po by light-dark box method; assay type: functional; how it was run: as §4
# [21] = test system: Mus musculus; experiment: Antianxiety activity in CD1 albino mouse assessed as time spent in light at 3 mg/kg, po by light-dark box method; assay type: functional; how it was run: as §4
# [22] = test system: Mus musculus; experiment: Antianxiety activity in CD1 albino mouse assessed as number of crosses at 6.5 mg/kg, po by light-dark box method; assay type: functional; how it was run: as §4
# [23] = test system: Mus musculus; experiment: Antianxiety activity in CD1 albino mouse assessed as time spent in light at 6.5 mg/kg, po by light-dark box method; assay type: functional; how it was run: as §4
# [24] = test system: Mus musculus; experiment: Antianxiety activity in CD1 albino mouse assessed as number of crosses at 12.5 mg/kg, po by light-dark box method; assay type: functional; how it was run: as §4
# [25] = test system: Mus musculus; experiment: Antianxiety activity in CD1 albino mouse assessed as time spent in light at 12.5 mg/kg, po by light-dark box method; assay type: functional; how it was run: as §4
# [26] = test system: Mus musculus; experiment: Effect on ethanol-induced sleep in CD1 albino mouse assessed as induction time at 3 mg/kg, po; assay type: functional
# How it was run: (§5)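 Mice dosed po or ip in 1% CMC (10 mL/kg). Ethanol 4 g/kg ip given 30 min later. Sleep time taken as duration of loss of righting reflex, cut-off 210 min. At least 15-20 mice per group; ANOVA/Fisher PLSD.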
# [27] = test system: Mus musculus; experiment: Effect on ethanol-induced sleep in CD1 albino mouse time assessed as endurance time 3 mg/kg, po; assay type: functional; how it was run: as §5
# [28] = test system: Mus musculus; experiment: Effect on ethanol-induced sleep in CD1 albino mouse assessed as induction time 6.5 mg/kg, po; assay type: functional; how it was run: as §5
# [29] = test system: Mus musculus; experiment: Effect on ethanol-induced sleep in CD1 albino mouse time assessed as endurance time 6.5 mg/kg, po; assay type: functional; how it was run: as §5
# [30] = test system: Mus musculus; experiment: Effect on ethanol-induced sleep in CD1 albino mouse assessed as induction time 12.5 mg/kg, po; assay type: functional; how it was run: as §5
# [31] = test system: Mus musculus; experiment: Effect on ethanol-induced sleep in CD1 albino mouse assessed as endurance time 12.5 mg/kg, po; assay type: functional; how it was run: as §5
# [32] = test system: Mus musculus; experiment: Effect on ethanol-induced sleep in CD1 albino mouse assessed as induction time 1 mg/kg, ip; assay type: functional; conditions: route intraperitoneal; how it was run: as §5
# [33] = test system: Mus musculus; experiment: Effect on ethanol-induced sleep in CD1 albino mouse time assessed as endurance time 1 mg/kg, ip; assay type: functional; conditions: route intraperitoneal; how it was run: as §5
# [34] = test system: Mus musculus; experiment: Anticonvulsant activity in CD1 albino mouse assessed as pentylenetetrazole-induced death latency time at 3 mg/kg, po by; assay type: functional; how it was run: as §2
# [35] = test system: Mus musculus; experiment: Effect on learning and memory performance in CD1 albino mouse assessed as retention session latency at 3 mg/kg, po by passive avoidance test; assay type: functional; how it was run: as §3
# [36] = test system: Mus musculus; experiment: Effect on learning and memory performance in CD1 albino mouse assessed as training session latency at 6.5 mg/kg, po by passive avoidance test; assay type: functional; how it was run: as §3
# [37] = test system: Mus musculus; experiment: Effect on learning and memory performance in CD1 albino mouse assessed as retention session latency at 6.5 mg/kg, po by passive avoidance test; assay type: functional; how it was run: as §3
# [38] = test system: Mus musculus; experiment: Effect on learning and memory performance in CD1 albino mouse assessed as training session latency at 12.5 mg/kg, po by passive avoidance test; assay type: functional; how it was run: as §3
# [39] = test system: Mus musculus; experiment: Effect on learning and memory performance in CD1 albino mouse assessed as retention session latency at 12.5 mg/kg, po by passive avoidance test; assay type: functional; how it was run: as §3
# [40] = organism: Bos taurus; experiment: Displacement of [3H]flumazenil from CBR in bovine cortical membrane at 10 uM; assay type: cell membranes
# [41] = organism: Homo sapiens; experiment: Displacement of [3H]flumazenil from CBR in human cortical membrane at 10 uM; assay type: cell membranes
# [42] = organism: Rattus norvegicus; experiment: Inverse agonist activity at CBR in Sprague-Dawley rat brain cortex assessed as decrease in chloride influx; assay type: functional
# [43] = organism: Rattus norvegicus; experiment: Agonist activity at CBR in Sprague-Dawley rat brain cortex assessed as increase in chloride influx; assay type: functional, tissue-based
# [44] = test system: Mus musculus; experiment: Anticonvulsant activity in CD1 albino mouse assessed as pentylenetetrazole-induced convulsion latency time at 1 mg/kg, ip; assay type: functional, organism-based; set-up: dose 1 mg/kg; how it was run: as §2
# [45] = test system: Mus musculus; experiment: Anticonvulsant activity in CD1 albino mouse assessed as pentylenetetrazole-induced death latency time at 1 mg/kg, ip; assay type: functional, organism-based; set-up: dose 1 mg/kg; how it was run: as §2
# [46] = test system: Mus musculus; experiment: Antianxiety activity in CD1 albino mouse assessed as time spent in light at 1 mg/kg, ip by light-dark box method; assay type: functional; conditions: route intraperitoneal; how it was run: as §4
# [47] = test system: Mus musculus; experiment: Effect on learning and memory performance in CD1 albino mouse assessed as training session latency at 1 mg/kg, ip by passive avoidance test; assay type: functional; conditions: route intraperitoneal; how it was run: as §3
# [48] = test system: Mus musculus; experiment: Effect on learning and memory performance in CD1 albino mouse assessed as retention session latency at 1 mg/kg, ip by passive avoidance test; assay type: functional; conditions: route intraperitoneal; how it was run: as §3
smiles,measurement,setting,value
CCOC(=O)c1ncn2c1CN=C(c1cccc([N+](=O)[O-])c1)c1cc(F)ccc1-2,Ki,[1],4.4 nM
same,Ki,[2],9.7 nM
same,Ratio Ki,[3],1.19
same,Ratio Ki,[4],1.2
same,Activity,[5],2.3
same,Activity,[6],2.2
same,Activity,[7],2.1
same,Activity,[8],2.7
same,Activity,[9],4.4
same,Time,[10],18.7 min
same,Time,[11],18.3 s
same,Time,[12],19.3 min
same,Time,[13],22.5 min
same,Time,[14],23.6 min
same,Time,[15],39.8 min
same,Activity,[16],14.6
same,Activity,[17],123.7
same,Activity,[18],8.6
same,Time,[19],132 s
same,Activity,[20],5.6
same,Time,[21],169.3 s
same,Activity,[22],5.4
same,Time,[23],181.2 s
same,Activity,[24],5.1
same,Time,[25],186.8 s
same,Time,[26],6.1 min
same,Time,[27],13.5 min
same,Time,[28],7.3 min
same,Time,[29],118.2 min
same,Time,[30],6.8 min
same,Time,[31],177.8 min
same,Time,[32],6.8 min
same,Time,[33],177.8 min
same,Time,[34],21.9 min
same,Time,[35],88.7 s
same,Time,[36],17.9 s
same,Time,[37],76.5 s
same,Time,[38],16 s
same,Time,[39],55.7 s
same,Activity,[40],> 80%
same,Activity,[41],> 80%
same,Activity,[42],Active
same,Activity,[43],Active
CN1C(=O)CN=C(c2ccccc2)c2cc(Cl)ccc21 [DIAZEPAM],Activity,[44],inactive
same,Activity,[45],inactive
same,Time,[46],175.3 s
same,Time,[32],4.6 min
same,Time,[33],>210 min
same,Time,[47],20.9 s
same,Time,[48],52.3 s
CN1C(=O)CN=C(c2ccccc2F)c2cc([N+](=O)[O-])ccc21 [FLUNITRAZEPAM],Ki,[1],5.17 nM
same,Ki,[2],6.5 nM
same,Ratio Ki,[3],1.68
same,Ratio Ki,[4],1.6
CCOC(=O)c1ncn2c1CN(C)C(=O)c1cc(F)ccc1-2 [FLUMAZENIL],Ki,[1],1.9 nM
CCOC(=O)c1ncn2c1CN=C(c1ccc([N+](=O)[O-])cc1)c1ccccc1-2,IC50,[1],1.8 nM
CCOC(=O)c1ncn2c1CN=C(c1ccc([N+](=O)[O-])cc1)c1cc(F)ccc1-2,Ki,[1],14.8 nM
same,Ki,[2],20 nM
same,Ratio Ki,[3],0.89
same,Ratio Ki,[4],0.86
same,Activity,[40],> 80%
same,Activity,[41],> 80%
same,Activity,[42],Active
same,Activity,[43],Active
